Published values from different studies.
Lines come from different studies, so protocols differ.
FGFR1: Fibroblast growth factor receptor 1 (FGFR1, Homo sapiens, UniProt P11362)

O=C1NC(=O)c2cc(Nc3ccc(F)cc3)c(Nc3ccc(F)cc3)cc21
remaining signal (FGFR1; cell-free assay; 0.5 µM): 92.1%

CCOc1cc(-c2nncn2C)ccc1Nc1ncc2cc(C)nc(NCC(C)(C)C)c2n1
inhibition (FGFR1; enzyme activity, inhibitor, FRET; 1 µM): < 15%

Oc1cccc(-c2nc(N3CCOCC3)c3oc4ncccc4c3n2)c1
remaining signal (FGFR1; cell-free assay; 0.5 µM): 91.7%

COc1cc2ncnc(Nc3ccc(Oc4ccccc4)c(C)c3C)c2cc1OC
inhibition (FGFR1; enzyme activity, inhibitor; 1 µM): -2%

Cc1cc(C)c(-n2ccn3nc(-c4cccnc4)cc23)cc1NC(=O)c1cc(C#N)cc(S(F)(F)(F)(F)F)c1
remaining binding (FGFR1; cell-free assay, competition with immobilised ligand; 0.1 µM): 85.5%

Cc1cc(NC(=O)c2cccc3cc(-c4cccc5[nH]nc(N)c45)ccc23)ccc1F
activity vs control (FGFR1; enzyme activity, inhibitor; 0.1 µM): 95%

CNC(=O)c1cc(Oc2ccc(NC(=O)Nc3ccc(Cl)c(C(F)(F)F)c3)cc2)ccn1
inhibition (Fibroblast growth factor receptor 1 (FGFR1, Homo sapiens, UniProt P11362, V561M); cell-free assay; 0.3 µM): 26%

Cc1c[nH]c2nccc(Oc3c(F)cc(Nc4cc(Cl)nc(N)n4)cc3F)c12
remaining binding (FGFR1; cell-free assay, competition with immobilised ligand; 0.1 µM): 100%

COc1cc(/C=C/C(=O)CC(=O)/C=C/c2ccc(O)c(OC)c2)ccc1O
activity vs control (FGFR1; enzyme activity, inhibitor; 1 µM): 102%

C=CC(=O)Nc1cc(Nc2nccc(Nc3cc(Cl)c(F)cc3C(C)(C)O)n2)c(OC)cc1N1CC[C@@H](N(C)C)C1
inhibition (FGFR1; enzyme activity, inhibitor; 1 µM): 3%

C/C=C/C(=O)NCc1ccc(-n2nc3c(=O)[nH]nc(N)c3c2-c2oc3ccc(C)cc3c2C)cc1
inhibition (FGFR1; enzyme activity, inhibitor, ELISA; 10 nM): 11.1%

C[C@@H]1CN(c2cc(-c3n[nH]c4ccc(OC5(C)CC5)cc34)ncn2)C[C@H](C)O1
remaining binding (FGFR1; cell-free assay, competition with immobilised ligand; 0.1 µM): 100%

C=CC(=O)Nc1cccc(-n2nc3c(=O)[nH]nc(N)c3c2-c2oc3ccc(C)cc3c2C)c1
inhibition (FGFR1; enzyme activity, inhibitor, ELISA; 10 nM): 10.6%

O=C1Nc2ccc(Cl)cc2C1=Cc1cc(Cl)c(O)c(Cl)c1
remaining signal (FGFR1; cell-free assay; 0.5 µM): 90.8%

CCC(=N\O)/C(C)=C/c1ccc(F)cc1
remaining binding (FGFR1; cell-free assay, competition with immobilised ligand; 1 µM): 100%

CN(c1ncccc1CNc1nc(Nc2ccc3c(c2)CC(=O)N3)ncc1C(F)(F)F)S(C)(=O)=O
inhibition (FGFR1; enzyme activity, inhibitor; 1 µM): 80.1%

COc1ccc(/C=C/C(=O)c2ccc(NC3=C(Cl)C(=O)c4ccccc4C3=O)cc2)cc1O
inhibition (FGFR1; enzyme activity, inhibitor, ADP detection; 1 µM): > 70%

Oc1ccc(-c2nc(-c3ccncc3)c(-c3ccc(F)cc3)[nH]2)cc1
remaining signal (FGFR1; cell-free assay; 0.5 µM): 86.8%

CNCc1ccccc1-c1csc([C@H](C)Nc2nc(C)nc3cc(OC)c(OC)cc23)c1
remaining binding (FGFR1; cell-free assay, competition with immobilised ligand; 1 µM): 100%

CC/C(=N\NC(=O)NCc1cccc(O)c1)c1ccc(O)c(C)c1O
inhibition (FGFR1; enzyme activity, inhibitor; 0.1 µM): 6.1%

CN(c1ccnc(CNc2nc(Nc3ccc4c(c3)CC(=O)N4)ncc2C(F)(F)F)n1)S(C)(=O)=O
remaining binding (FGFR1; cell-free assay, competition with immobilised ligand; 1 µM): 82%

CCOC(=O)c1c(C)[nH]c(/C=C2\C(=O)Nc3ccccc32)c1C
remaining signal (FGFR1; cell-free assay; 0.5 µM): 78.6%

O=S(=O)(NC1CCC(c2cc(F)ccc2F)(S(=O)(=O)c2ccc(Cl)cc2)CC1)C(F)(F)F (stereo not drawn)
remaining binding (FGFR1; cell-free assay, competition with immobilised ligand; 1 µM): 100%

Cc1ccc(C(=O)Nc2ccc(CN3CCN(C)CC3)c(C(F)(F)F)c2)cc1C#Cc1cnc2cccnn12
remaining signal (FGFR1; cell-free assay; 23.5 nM): 4.8%

C[C@@H]1CCN(C(=O)CC#N)C[C@@H]1N(C)c1ncnc2[nH]ccc12
remaining signal (FGFR1; cell-free assay; 0.5 µM): 101%

Cc1noc([C@H]2C[C@@H](c3ccc(C(F)(F)F)cc3)CN(C(=O)N3CCS(=O)(=O)C3)C2)n1
remaining binding (FGFR1; cell-free assay, competition with immobilised ligand; 1 µM): 100%

CN(c1nccc(-c2cnn3ncccc23)n1)C1CC1
remaining binding (FGFR1; binding; 1 µM): 75%
